In ChEMBL document CHEMBL1121595, “Fluoroprostaglandins: synthesis and biological evaluation of the methyl esters of (+)-12-fluoro-, (-)-ent-12-fluoro-, (+)-15-epi-fluoro-, and (-)-ent-15 epi-12-fluoroprostaglandin F2 alpha” (1980):

Legend:
[1] = tested on: Gerbillinae; assay: The compound was evaluated for the gerbil colon contraction.; format: functional
[2] = tested on: Cricetinae gen. sp.; assay: The compound was evaluated for the antifertility activity in hamster.; format: functional
Procedure, shortened: (§1)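 Pregnant hamsters (80–90 g), ten per compound, mated one male per female. A single subcutaneous dose in ethanol was given on day 5 of pregnancy. The minimum effective dose is the lowest dose per hamster per day that leaves no pregnancies in the group of ten. Relative potency was derived by comparing this dose with that of natural PGF2α.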

[3] = tested on: Cricetinae gen. sp.; assay: The compound was evaluated for the hamster uterine contraction.; format: functional, Cricetulus griseus
[4] = tested on: Cricetinae gen. sp.; assay: The compound was evaluated for the antifertility activity in hamster; no activity observed at 50 ug; format: functional, organism-based; details: Cricetulus griseus; procedure, shortened: as §1

In the case of `CCCCC[C@@H](O)/C=C/[C@@]1(F)[C@H](C/C=C\CCCC(=O)OC)[C@H](O)C[C@@H]1O`, the relative potency [1] is reported as 0.001, the relative potency [2] is reported as 0.17 and the relative potency [3] is reported as 0.004.

With `CCCCC[C@H](O)/C=C/[C@@]1(F)[C@H](C/C=C\CCCC(=O)OC)[C@H](O)C[C@@H]1O` the relative potency [1] was 0.0002, the MED [4] was “No activity observed at 50 ug” and the relative potency [3] was 0.0002.

`CCCCC[C@H](O)/C=C/[C@@]1(F)[C@H](O)C[C@H](O)[C@@H]1C/C=C\CCCC(=O)OC` was tested, and the relative potency [1] was 0.001, the relative potency [2] was 12.5 and the relative potency [3] was 0.28.

`CCCCC[C@H](O)/C=C/[C@@]1(F)[C@H](O)C[C@H](O)[C@@H]1C/C=C\CCCC(=O)O` was tested, and the relative potency [1] was 0.23, the relative potency [2] was 25 and the relative potency [3] was 0.65.

Compound `CCCCC[C@@H](O)/C=C/[C@@]1(F)[C@H](O)C[C@H](O)[C@@H]1C/C=C\CCCC(=O)OC` has a relative potency [1] of 0.011, a relative potency [2] of 1 and a relative potency [3] of 0.022.
